# Assay results from article PMC8301577 (Clinical and Translational Science, 2021).
# “And” between values parts separate entries of the source, which are not always exact repeats. Equal entries are not always repeated. “Also recorded” adds a separate entry of the source.
# Experiments:
# Single-dose = type: in vivo, human; settings: for CL: single oral dose 1 mg trandolapril, mean
# healthy volunteers = test: Single-dose; type: in vivo, human
# Summary of the method: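 Healthy non-smoking volunteers (8 CES1 G143E heterozygotes, 11 noncarriers) fasted overnight, then took a single 1 mg oral test compound dose with 240 ml water and fasted until 4 h post-dose. The maximal post-dose reduction was taken; mean ± SD.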
# [1] = Stability of QC samples in human plasma; type: physicochemical; settings: autosampler 4°C for 48 h or 3 successive freeze (−20°C) and thaw cycles
# Summary of the method: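 Plasma QC samples held both analytes at 30, 300 and 1000 pg/ml, five replicates each. They were extracted by solid phase with deuterated internal standards and quantified by LC-MS/MS. Processed samples were tested after 48 h in the autosampler at 4°C, and QC samples after three freeze (−20°C)/thaw cycles, following FDA bioanalytical validation guidance.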
# CES1 G143E = settings: cells transfected with the variant; cited from earlier work
# ACE = settings: cited from earlier work
# [2] = cited from earlier work
# [3] = G/E, individual subjects (n=8), single oral dose 1 mg
# [4] = G/G, individual subjects (n=11), single oral dose 1 mg
# [5] = Mean ± SD (G/E), n=8, single oral dose 1 mg
# [6] = Mean ± SD (G/G), n=11, single oral dose 1 mg
smiles,measurement,setting,value
CCOC(=O)[C@H](CCc1ccccc1)N[C@@H](C)C(=O)N1[C@H](C(=O)O)C[C@H]2CCCC[C@@H]21 [Trandolapril],CL,Single-dose; CES1 143G/E (n=8),1027.58 L/h
same,CL,Single-dose; CES1 143G/G (n=11),893.90 L/h
same,DBP Max reduction,healthy volunteers; [3],10 and 11 and 3 and 15 and 21 and 6 and 13
same,Heart rate Max reduction,healthy volunteers; [3],20 and 11 and 17 and 7 and 3 and 4 and 18
same,SBP Max reduction,healthy volunteers; [3],11 and 12 and 6 and 5 and 4 and 33
same,DBP Max reduction,healthy volunteers; [4],19 and 23 and 8 and 30 and 5 and 14 and 7 and 15 and 13
same,Heart rate Max reduction,healthy volunteers; [4],3 and −1 and 6 and 24 and 4 and −3 and 7 and 10 and 30 and 9
same,SBP Max reduction,healthy volunteers; [4],32 and 23 and 10 and 16 and 12 and 7 and 5 and 11
same,DBP Max reduction,healthy volunteers; [5],12 ± 6
same,Heart rate Max reduction,healthy volunteers; [5],12 ± 7
same,SBP Max reduction,healthy volunteers; [5],11 ± 9
same,DBP Max reduction,healthy volunteers; [6],15 ± 7
same,Heart rate Max reduction,healthy volunteers; [6],9 ± 10
same,SBP Max reduction,healthy volunteers; [6],14 ± 8
same,average maximum reduction of SBP in carriers less than in noncarriers,"healthy volunteers; abstract, not statistically significant",~ 22%
same,changes in heart rate after trandolapril administration,healthy volunteers; noncarrier and carrier group,no significant changes
same,time of maximal reduction of SBP and DBP after dosing,"healthy volunteers; noncarrier group, single oral dose 1 mg",6 to 8 h
same,maximum reduction of DBP in carrier group as percent of noncarrier group,"healthy volunteers; p = 0.26, not statistically significant",80.0%
same,maximum reduction of SBP in carrier group as percent of noncarrier group,"healthy volunteers; p = 0.54, not statistically significant",78.6%
same,stability of processed and QC samples,[1],stable
same,catalytic activity of CES1 G143E on trandolapril activation,CES1 G143E,abolished; also recorded: completely impaired
"C[C@H](N[C@@H](CCc1ccccc1)C(=O)O)C(=O)N1[C@H](C(=O)O)C[C@H]2CCCC[C@@H]21 [Trandolaprilat, trandolaprilat]",decrease of Cmax in G143E carriers relative to noncarriers,"Single-dose; 1 mg oral trandolapril, p = 0.17, not statistically significant",20%
same,decrease of AUC0–72 h in G143E carriers relative to noncarriers,"Single-dose; 1 mg oral trandolapril, p = 0.33, not statistically significant",15%
same,CL,Single-dose; CES1 143G/E (n=8),9.96 L/h
same,CL,Single-dose; CES1 143G/G (n=11),12.20 L/h
same,Tmax,"Single-dose; human, plasma, po, 1 mg",6.7 h
same,stability of processed and QC samples,[1],stable
same,potency at inhibiting ACE relative to parent compound trandolapril,ACE,approximately eight times more potent
CCOC(=O)[C@H](CCc1ccccc1)N[C@@H](C)C(=O)N1Cc2ccccc2C[C@H]1C(=O)O [quinapril],impact of G143E on PKs,"[2]; Finnish subjects, carriers = 10, noncarriers = 12",no significant impact
CCOC(=O)[C@H](CCc1ccccc1)N[C@@H](C)C(=O)N1CCC[C@H]1C(=O)O [enalapril],difference of PK parameters between G143E carriers and controls,"[2]; Danish volunteers, 6 carriers and 16 noncarriers",no significant difference
COC(=O)C(c1ccccc1)C1CCCCN1 (centres unmarked) [methylphenidate],mean AUC0‐∞ higher in G143E carriers than in controls,"[2]; Danish volunteers, 6 carriers and 16 noncarriers, p < 0.0001",152.4%
C[C@H](N[C@@H](CCc1ccccc1)C(=O)O)C(=O)N1CCC[C@H]1C(=O)O [enalaprilat],decrease of AUC0‐∞ in G143E carriers,"[2]; Finnish subjects, carriers = 10, noncarriers = 12, p = 0.049",20%
